The results in this text go back to ChEMBL document CHEMBL1629439, “High-throughput identification of antibacterials against methicillin-resistant Staphylococcus aureus (MRSA) and the transglycosylase” (Bioorg Med Chem, 2010).

The test system of test [1] is Staphylococcus aureus. Briefly: Antimicrobial activity against oxacillin- and methicillin-resistant Staphylococcus aureus isolate Sa-OXA-R2 after 18 to 24 hrs by alamar blue assay. It counts as functional. The procedure, abridged: (§1)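 Broth microdilution per NCCLS standard, Mueller-Hinton broth, 8-point twofold dilutions; exponentially growing cells at 5 10^5 cells/ml with compound, 18–24 h at 37 C; 20% Alamar blue added, fluorescence read; MIC90 taken as lowest concentration preventing at least 90% growth.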
On the technique in general: The colour change of resazurin is a common sign of viable cells or microbes.

In a further test the test system is Bacillus subtilis. Briefly: Antimicrobial activity against Bacillus subtilis ATCC 23857 after 18 to 24 hrs by alamar blue assay. It is filed as functional. The method in brief: (§2)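 Broth microdilution per NCCLS in Mueller-Hinton broth, 8-point twofold dilutions, 384-well format. Exponential-phase cells at 5 × 10^5 cells/ml incubated with compound 18–24 h at 37 °C, then 20% Alamar blue added and fluorescence read. MIC90 taken as the lowest concentration preventing at least 90% bacterial growth.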

A further test deals with Escherichia coli. Briefly: Antimicrobial activity against Escherichia coli ATCC […] after 18 to 24 hrs by alamar blue assay. It is filed as functional. The conditions noted are these: Escherichia coli; read-out: MIC. The method in brief:
as §2

In the next test the test system is Pseudomonas aeruginosa. Briefly: Antimicrobial activity against Pseudomonas aeruginosa ATCC 25619 after 18 to 24 hrs by alamar blue assay. It counts as functional. The note with it: Pseudomonas aeruginosa, ATCC 25619; read-out: MIC. The procedure, abridged: as §2
Another test relates to Acinetobacter baumannii. Briefly: Antimicrobial activity against Acinetobacter baumannii ATCC 49139 after 18 to 24 hrs by alamar blue assay. It counts as functional. The note with it: Acinetobacter baumannii, ATCC 49139; read-out: MIC. The method in brief:
as §2

The subject of test [2] is Stenotrophomonas maltophilia. Briefly: Antimicrobial activity against Stenotrophomonas maltophilia ATCC 13637 after 18 to 24 hrs by alamar blue assay. It is filed as functional. The conditions noted are these: Stenotrophomonas maltophilia, ATCC 13637; read-out: MIC. The procedure, abridged: as §2
A further test deals with Serratia marcescens. Briefly: Antimicrobial activity against Serratia marcescens ATCC 14756 after 18 to 24 hrs by alamar blue assay. It is filed as functional. The note with it: Serratia marcescens, ATCC 14756; read-out: MIC. The procedure, abridged:
as §2

Test [3] deals with Mycolicibacterium smegmatis. Put plainly: Antimicrobial activity against Mycobacterium smegmatis BCRC 11565 after 18 to 24 hrs by alamar blue assay. It counts as functional. The conditions noted are these: Mycolicibacterium smegmatis, BCRC 11565; read-out: MIC. The procedure, abridged:
as §2

The nature of test [4]: Inhibition of transglycosylase assessed as inhibition of NBD- labelled lipid II polymerization at 100 uM. The method in brief:
(§3)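 100 µM NBD-labelled lipid II incubated 30 min with full-length PBP (EC, SA or Mtb) and 10 ng/µl N-acetylmuramidase in 50 mM Tris-HCl pH 8.0, 10 mM MgCl2, 0.1% Triton X-100, 10% DMSO, 15% MeOH. Supernatant run on anion-exchange HPLC with 20 mM–0.5 M ammonium acetate gradient. Inhibition calculated from substrate peak-area percentage. IC50 determined. S. aureus strains share one SA enzyme.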

For test [5], the system named is Staphylococcus aureus. Briefly: Antimicrobial activity against methicillin-resistant Staphylococcus aureus isolate NTUH4722 after 18 to 24 hrs by alamar blue assay. It counts as functional. The method in brief: as §1
The test system of test [6] is Staphylococcus aureus. Put plainly: Antimicrobial activity against methicillin-resistant Staphylococcus aureus ATCC 33592 after 18 to 24 hrs by alamar blue assay. The conditions noted are these: Staphylococcus aureus, ATCC 33592; read-out: MIC. It is filed as functional. The method in brief:
as §1

The subject of test [7] is Staphylococcus aureus. Put plainly: Antimicrobial activity against Staphylococcus aureus ATCC 29213 after 18 to 24 hrs by alamar blue assay.
A short description of test [8]: Displacement of fluorescein-labeled moenomycin from transglycosylase at 100 uM after 30 mins by fluorescence anisotropy binding assay.
A short description of test [9]: Inhibition of transglycosylase assessed as inhibition of NBD- labelled lipid II polymerization. The procedure, abridged:
as §3

The MIC is the lowest concentration found to suppress growth. For orientation: inhibition means how much of the control response was suppressed. In general, IC90 refers to the concentration at which the effect reaches the 90% level.

Values after ≈ are worked out from the molar mass of the structure shown.

With `CCN(CC)c1cc(C)c2cc(NC(=O)c3ccc([N+](=O)[O-])o3)ccc2n1`, the minimum inhibitory concentration (MIC) was over 4 µg/mL against Staphylococcus aureus [1]; 0.06 µg/mL (≈ 0.163 µM) against Bacillus subtilis; 256 µg/mL (≈ 695 µM) with Escherichia coli; 128 µg/mL (≈ 347 µM) with Pseudomonas aeruginosa; 12 µg/mL (≈ 32.6 µM) with Acinetobacter baumannii; 32 µg/mL (≈ 86.9 µM) in [2]. Also, the MIC in the test on Serratia marcescens is 32 µg/mL (≈ 86.9 µM); in test [3] it was 0.5 µg/mL (≈ 1.36 µM); in the test on Staphylococcus aureus [5], over 4 µg/mL; in the test on Staphylococcus aureus [6] it was over 4 µg/mL; in the test on Staphylococcus aureus [7] it was 2 µg/mL (≈ 5.43 µM). In addition, the inhibition in [4] was 0%; in test [8], 90%.
For `O=C(Nc1ccc(Cl)c(Cl)c1)c1cc(Cl)cc(Cl)c1O` [3,3',4',5-TETRACHLOROSALICYLANILIDE], the MIC against Staphylococcus aureus [1] is 1 µg/mL (≈ 2.85 µM); against Bacillus subtilis, under 0.03 µg/mL; in the test on Escherichia coli it was 8 µg/mL (≈ 22.8 µM); in the test with Pseudomonas aeruginosa it was 16 µg/mL (≈ 45.6 µM); with Acinetobacter baumannii it was 16 µg/mL (≈ 45.6 µM); in test [2] it was 16 µg/mL (≈ 45.6 µM). Moreover, the MIC in the test on Serratia marcescens stood at 16 µg/mL (≈ 45.6 µM); in test [3], 0.5 µg/mL (≈ 1.42 µM); against Staphylococcus aureus [5], 1 µg/mL (≈ 2.85 µM); with Staphylococcus aureus [6], 1 µg/mL (≈ 2.85 µM); in the test with Staphylococcus aureus [7] it was 0.25 µg/mL (≈ 0.712 µM). Further, the inhibition was found to be 0% in test [4] and 90% in test [8].
On to `O=C(c1ccc(Cl)cc1)c1cc(NC(=O)c2cc(Cl)cc(Br)c2O)c(Cl)cc1Cl`, for which the MIC against Staphylococcus aureus [1] was 0.25 µg/mL (≈ 0.468 µM); against Bacillus subtilis, under 0.03 µg/mL; in the test on Escherichia coli it was 8 µg/mL (≈ 15 µM); in the test with Pseudomonas aeruginosa, 16 µg/mL (≈ 30 µM); in the test with Acinetobacter baumannii it was 16 µg/mL (≈ 30 µM); in test [2], 16 µg/mL (≈ 30 µM). Moreover, the MIC was found to be 16 µg/mL (≈ 30 µM) in the test with Serratia marcescens; 0.5 µg/mL (≈ 0.936 µM) in [3]; 0.25 µg/mL (≈ 0.468 µM) with Staphylococcus aureus [5]; 0.25 µg/mL (≈ 0.468 µM) in the test on Staphylococcus aureus [6]; 0.25 µg/mL (≈ 0.468 µM) with Staphylococcus aureus [7]. Besides, the inhibition was found to be 90% in test [4] and 92% in test [8]. Further, the IC90 in test [9] stood at 100 µM.
With `COc1cccc(-c2coc3c(C)c4oc(=O)c(CCC(=O)O)c(C)c4cc23)c1`, the minimum inhibitory concentration (MIC) in the test with Staphylococcus aureus [1] was 2.5 µg/mL (≈ 6.37 µM); with Bacillus subtilis, over 64 µg/mL; with Escherichia coli, over 256 µg/mL; with Pseudomonas aeruginosa, over 256 µg/mL; in the test on Acinetobacter baumannii, over 256 µg/mL; in [2], over 256 µg/mL. Also, the MIC in the test with Serratia marcescens was over 256 µg/mL; in test [3], 1 µg/mL (≈ 2.55 µM); against Staphylococcus aureus [5], 2.5 µg/mL (≈ 6.37 µM); in the test with Staphylococcus aureus [6], 2.5 µg/mL (≈ 6.37 µM); against Staphylococcus aureus [7] it was 2.5 µg/mL (≈ 6.37 µM). Also, the results for the inhibition in test [4] and in test [8] were 0% and 90%, respectively.
As for `O=C(Nc1ccc(C(F)(F)F)cc1)N1CCN(c2nc(CCc3ccccc3)nc3sc4c(c23)CCCC4)CC1`, the figures for the inhibition in [4] and in [8] were 0% and 90%, respectively.
For the compound `CN1C(=O)c2ccccc2Sc2ccc(NC(=O)c3ccc([N+](=O)[O-])o3)cc21`, the MIC stood at 2 µg/mL (≈ 5.06 µM) in the test on Staphylococcus aureus [1]; 0.06 µg/mL (≈ 0.152 µM) in the test on Bacillus subtilis; 256 µg/mL (≈ 647 µM) with Escherichia coli; 128 µg/mL (≈ 324 µM) with Pseudomonas aeruginosa; 12 µg/mL (≈ 30.3 µM) with Acinetobacter baumannii; 32 µg/mL (≈ 80.9 µM) in test [2]. The MIC turned out to be 32 µg/mL (≈ 80.9 µM) with Serratia marcescens; 0.5 µg/mL (≈ 1.26 µM) in [3]; 0.5 µg/mL (≈ 1.26 µM) in the test on Staphylococcus aureus [5]; 1 µg/mL (≈ 2.53 µM) with Staphylococcus aureus [6]; 2 µg/mL (≈ 5.06 µM) in the test on Staphylococcus aureus [7]. For the same compound, the inhibition in test [4] stood at 0%; in [8], 91%.
As to `Cc1ccc(-c2cc(C(=O)Oc3cccc(C)c3)no2)cc1`, the figures for the inhibition in test [4] and in test [8] were 0% and 96%, respectively.
With `CCn1cc(C(=O)O)c(=O)c2cc(F)c(N3CCN(C(=O)c4cccc(C)c4)CC3)cc21`, the inhibition in [4] was found to be 0%; in test [8] it was 93%.
On to `O=C(Nc1ccc(Oc2ccc3ccccc3c2Cl)c(Cl)c1)c1cc(Br)cc(Br)c1O`, for which the MIC with Staphylococcus aureus [1] is at most 0.03 µg/mL; in the test on Bacillus subtilis it was under 0.03 µg/mL; in the test with Escherichia coli it was 8 µg/mL (≈ 13.7 µM); with Pseudomonas aeruginosa, 16 µg/mL (≈ 27.5 µM); in the test on Acinetobacter baumannii, 16 µg/mL (≈ 27.5 µM); in test [2], 16 µg/mL (≈ 27.5 µM). The MIC was 16 µg/mL (≈ 27.5 µM) in the test with Serratia marcescens; 0.5 µg/mL (≈ 0.859 µM) in test [3]; at most 0.03 µg/mL against Staphylococcus aureus [5]; at most 2 µg/mL in the test with Staphylococcus aureus [6]; at most 2 µg/mL with Staphylococcus aureus [7]. Also, in test [9], the IC90 was found to be 100 µM.
